We go through eleven compounds from ChEMBL document CHEMBL4261587 (Eur J Med Chem, 2018).

In general, IC50 refers to the midpoint of a concentration-inhibition curve. The term half-life denotes the time in which the quantity being followed falls by half. The inhibition is the change of the read-out against control, counted positive when it falls.

The structures appear in SMILES notation.

Data set [1] concerns the target Dual specificity tyrosine-phosphorylation-regulated kinase 1B (Homo sapiens, UniProt Q9Y463). Briefly: Inhibition of recombinant full length human Dyrk1B expressed in Baculovirus expression system using KKISGRLSPIMTEQ as substrate in presence of ATP.
Data set [2] concerns HeLa. Briefly: Cytotoxicity against human HeLa cells assessed as cell viability at 1 uM by XTT assay. Format: functional. Particulars: read-out: Activity. On the technique in general: Tetrazolium assays rely on reduction of a dye to a coloured formazan, in cell work by metabolically active cells.
Data set [3] can be described thus: Half life in human liver S9 fraction at 0.3 uM incubated up to 120 mins at 37 degC in presence of NADP+/UDPGA by LC-MS/MS analysis. Format: ADME, subcellular. The method in brief:
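Phase I and phase II metabolic stability was tested in S9 fraction from human liver homogenate. Samples were taken at several time points, and the remaining parent compound was quantified by LC-MS/MS to give a metabolic half-life.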

The nature of data set [4]: Half life in Sprague-Dawley rat liver microsomes at 0.5 uM by LC-MS/MS analysis. It counts as ADME, microsome. For orientation: Liver microsomes are vesicles of endoplasmic reticulum, rich in cytochrome P450 enzymes.
The subject of data set [5] is HeLa. The experiment in a line: Cytotoxicity against human HeLa cells after 5 days by MTT assay. The following applies: 120 h. It counts as functional, cell-based.
Data set [6] concerns HeLa. Briefly: Cytotoxicity against human HeLa cells after 72 hrs by CellTiter-Blue assay. Format: functional, cell-based. A general note: Resazurin is reduced to fluorescent resorufin, in cell work by metabolically active cells.
The target in data set [7] is T1, Dual specificity tyrosine-phosphorylation-regulated kinase 1A (Homo sapiens, UniProt Q13627). The experiment in a line: Inhibition of recombinant full length human Dyrk1A expressed in Baculovirus expression system using KKISGRLSPIMTEQ as substrate in presence of ATP.
Data set [8] has as its target Cyclin-dependent kinase 5/CDK5 activator 1 (Homo sapiens) (UniProt Q00535+Q15078). The experiment in a line: Inhibition of recombinant human CDK5/p25 expressed in baculovirus expression system at 2 uM by Z'-LYTE assay.
Data set [9] deals with Dual specificity protein kinase CLK1 (Homo sapiens, UniProt P49759). The experiment in a line: Inhibition of recombinant human Clk1 expressed in Escherichia coli at 2 uM by Z'-LYTE assay.
Data set [10] deals with Dual specificity protein kinase CLK2 (Homo sapiens) (UniProt P49760). Briefly: Inhibition of recombinant human Clk2 expressed in Baculovirus expression system at 2 uM by Z'-LYTE assay.
Data set [11] deals with Casein kinase I isoform delta (Homo sapiens) (UniProt P48730). Briefly: Inhibition of recombinant human CK1delta expressed in Baculovirus expression system at 2 uM by Z'-LYTE assay.
Data set [12] addresses T1, Dual specificity tyrosine-phosphorylation-regulated kinase 1A. The experiment in a line: Inhibition of recombinant human Dyrk1A expressed in Baculovirus expression system at 2 uM by Z'-LYTE assay.
Data set [13] has as its target T2, Dual specificity tyrosine-phosphorylation-regulated kinase 2 (Homo sapiens, UniProt Q92630).
T2 sequence (Q92630 whole entry): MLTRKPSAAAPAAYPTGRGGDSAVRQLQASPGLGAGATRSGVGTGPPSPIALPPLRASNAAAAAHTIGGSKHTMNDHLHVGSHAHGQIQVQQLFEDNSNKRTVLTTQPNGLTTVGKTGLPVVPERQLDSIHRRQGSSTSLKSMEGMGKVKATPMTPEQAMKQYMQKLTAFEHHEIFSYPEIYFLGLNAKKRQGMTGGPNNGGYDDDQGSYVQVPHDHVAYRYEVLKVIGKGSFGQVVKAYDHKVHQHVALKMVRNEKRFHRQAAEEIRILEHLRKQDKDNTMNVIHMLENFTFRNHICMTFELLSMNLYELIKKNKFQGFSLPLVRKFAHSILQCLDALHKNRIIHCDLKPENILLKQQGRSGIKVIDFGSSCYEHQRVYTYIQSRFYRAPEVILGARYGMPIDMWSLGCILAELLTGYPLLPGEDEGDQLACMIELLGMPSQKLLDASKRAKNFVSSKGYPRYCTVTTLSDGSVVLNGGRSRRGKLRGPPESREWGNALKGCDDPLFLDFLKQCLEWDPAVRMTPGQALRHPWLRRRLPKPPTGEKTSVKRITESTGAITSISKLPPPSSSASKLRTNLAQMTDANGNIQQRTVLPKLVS
The experiment in a line: Inhibition of recombinant human Dyrk2 (unknown origin) at 2 uM by Lantha-screen assay.

The target in data set [14] is T3, Serine/threonine-protein kinase haspin (Homo sapiens) (UniProt Q8TF76).
T3 sequence (whole entry): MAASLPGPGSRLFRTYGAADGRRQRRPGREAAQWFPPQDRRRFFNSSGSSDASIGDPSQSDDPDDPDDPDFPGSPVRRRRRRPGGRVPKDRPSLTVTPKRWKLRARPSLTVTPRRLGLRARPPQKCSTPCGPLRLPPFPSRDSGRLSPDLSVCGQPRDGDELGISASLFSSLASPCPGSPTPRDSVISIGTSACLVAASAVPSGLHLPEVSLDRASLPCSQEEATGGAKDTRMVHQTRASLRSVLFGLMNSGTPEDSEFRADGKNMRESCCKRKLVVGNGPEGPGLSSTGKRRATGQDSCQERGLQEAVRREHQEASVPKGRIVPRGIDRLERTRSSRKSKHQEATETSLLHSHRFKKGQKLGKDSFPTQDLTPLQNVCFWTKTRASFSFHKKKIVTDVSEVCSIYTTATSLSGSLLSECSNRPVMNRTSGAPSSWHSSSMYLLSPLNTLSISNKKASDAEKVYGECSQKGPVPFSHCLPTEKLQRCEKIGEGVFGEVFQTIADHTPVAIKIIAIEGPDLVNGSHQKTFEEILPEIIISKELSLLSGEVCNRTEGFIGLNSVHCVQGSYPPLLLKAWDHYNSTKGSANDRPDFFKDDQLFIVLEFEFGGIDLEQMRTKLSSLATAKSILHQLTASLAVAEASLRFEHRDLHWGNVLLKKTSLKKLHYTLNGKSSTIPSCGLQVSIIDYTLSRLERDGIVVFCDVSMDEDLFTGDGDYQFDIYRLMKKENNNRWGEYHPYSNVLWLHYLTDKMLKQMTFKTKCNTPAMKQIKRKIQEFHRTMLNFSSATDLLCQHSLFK
The experiment in a line: Inhibition of recombinant human Haspin expressed in Baculovirus expression system at 2 uM by Adapta assay.

In data set [15] the target is Homeodomain-interacting protein kinase 1 (Homo sapiens) (UniProt Q86Z02). The experiment in a line: Inhibition of recombinant human HIPK1 expressed in Baculovirus expression system at 2 uM by Z'-LYTE assay.
Data set [16] deals with Myosin light chain kinase 2, skeletal/cardiac muscle (Homo sapiens) (UniProt Q9H1R3). The experiment in a line: Inhibition of recombinant human MLCK2 expressed in Baculovirus expression system at 2 uM by Lantha-screen assay.
For data set [17], the target named is BDNF/NT-3 growth factors receptor (Homo sapiens) (UniProt Q16620). The experiment in a line: Inhibition of recombinant human TRKB expressed in Baculovirus expression system at 2 uM by Z'-LYTE assay.
Data set [18] has as its target Serine/threonine-protein kinase pim-1 (Homo sapiens) (UniProt P11309). The experiment in a line: Inhibition of recombinant human PIM1 expressed in Baculovirus expression system at 2 uM by Z'-LYTE assay.
In data set [19] the target is SRSF protein kinase 1 (Homo sapiens) (UniProt Q96SB4). Briefly: Inhibition of recombinant human SRPK1 expressed in Baculovirus expression system at 2 uM by Z'-LYTE assay.
The target in data set [20] is T4, Serine/threonine-protein kinase 17A (Homo sapiens) (UniProt Q9UEE5).
T4 sequence (whole entry): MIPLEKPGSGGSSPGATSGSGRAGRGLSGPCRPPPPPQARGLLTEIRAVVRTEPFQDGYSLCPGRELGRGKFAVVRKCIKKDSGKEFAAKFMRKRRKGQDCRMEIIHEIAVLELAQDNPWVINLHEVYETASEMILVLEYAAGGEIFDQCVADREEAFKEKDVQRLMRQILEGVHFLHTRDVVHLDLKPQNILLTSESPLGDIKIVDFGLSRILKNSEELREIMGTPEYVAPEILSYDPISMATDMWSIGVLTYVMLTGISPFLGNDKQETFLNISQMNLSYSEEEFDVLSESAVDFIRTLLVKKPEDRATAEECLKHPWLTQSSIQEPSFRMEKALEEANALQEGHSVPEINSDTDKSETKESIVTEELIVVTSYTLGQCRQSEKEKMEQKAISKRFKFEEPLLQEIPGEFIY
The experiment in a line: Inhibition of recombinant human STK17A expressed in Baculovirus expression system at 2 uM by Lantha-Screen assay.

Data set [21] deals with T1, Dual specificity tyrosine-phosphorylation-regulated kinase 1A. Briefly: Inhibition of recombinant human Dyrk1A expressed in Baculovirus expression system by Z'-LYTE assay.
Data set [22] addresses T5, Serine/threonine-protein kinase haspin (Homo sapiens, UniProt Q8TF76).
T5 sequence (Q8TF76 whole entry): T3 sequence (whole entry)
Briefly: Inhibition of recombinant human Haspin expressed in Baculovirus expression system by Adapta assay.

In data set [23] the target is T1, Dual specificity tyrosine-phosphorylation-regulated kinase 1A. Briefly: Inhibition of Dyrk1A in human HeLa cells transfected with GFP-SF3b1-NT assessed as decrease in SF3B1 phosphorylation at Thr434 after 18 hrs by Western blot analysis. Format: cell-based. The method in brief:
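HeLa cells were transiently transfected with a GFP-SF3b1 expression vector, then treated with compound. Read-out was phosphorylation of SF3b1 at Thr434, which serves as a marker of endogenous Dyrk1A activity in the cell.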

For data set [24], the system named is HeLa. The experiment in a line: Cytotoxicity against human HeLa cells assessed as cell viability at 3 uM by XTT assay. Format: functional. The following applies: read-out: Activity.
Data set [25] relates to HeLa. Briefly: Cytotoxicity against human HeLa cells assessed as cell viability at 10 uM by XTT assay. It counts as functional. The following applies: read-out: Activity.

Sequence of Dual specificity tyrosine-phosphorylation-regulated kinase 1B (Q9Y463 whole entry): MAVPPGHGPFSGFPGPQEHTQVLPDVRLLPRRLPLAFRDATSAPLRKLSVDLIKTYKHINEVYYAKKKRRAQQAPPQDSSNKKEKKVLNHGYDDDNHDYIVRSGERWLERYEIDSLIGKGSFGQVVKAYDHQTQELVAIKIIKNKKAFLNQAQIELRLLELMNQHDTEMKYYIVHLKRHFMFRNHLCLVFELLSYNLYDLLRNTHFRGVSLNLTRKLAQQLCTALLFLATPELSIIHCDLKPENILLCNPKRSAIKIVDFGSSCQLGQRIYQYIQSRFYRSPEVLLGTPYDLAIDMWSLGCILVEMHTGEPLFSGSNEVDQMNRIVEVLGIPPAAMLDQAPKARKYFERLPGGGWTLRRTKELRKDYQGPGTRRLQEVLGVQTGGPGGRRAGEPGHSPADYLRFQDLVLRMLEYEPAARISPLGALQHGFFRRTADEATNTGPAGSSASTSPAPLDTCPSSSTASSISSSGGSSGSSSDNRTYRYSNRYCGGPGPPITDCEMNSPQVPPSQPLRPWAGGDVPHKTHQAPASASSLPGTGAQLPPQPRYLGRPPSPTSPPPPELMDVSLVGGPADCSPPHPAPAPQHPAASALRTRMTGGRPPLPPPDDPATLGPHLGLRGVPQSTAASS
Sequence of Dual specificity protein kinase CLK2 (Homo sapiens) (P49760 whole entry, looked up, canonical isoform): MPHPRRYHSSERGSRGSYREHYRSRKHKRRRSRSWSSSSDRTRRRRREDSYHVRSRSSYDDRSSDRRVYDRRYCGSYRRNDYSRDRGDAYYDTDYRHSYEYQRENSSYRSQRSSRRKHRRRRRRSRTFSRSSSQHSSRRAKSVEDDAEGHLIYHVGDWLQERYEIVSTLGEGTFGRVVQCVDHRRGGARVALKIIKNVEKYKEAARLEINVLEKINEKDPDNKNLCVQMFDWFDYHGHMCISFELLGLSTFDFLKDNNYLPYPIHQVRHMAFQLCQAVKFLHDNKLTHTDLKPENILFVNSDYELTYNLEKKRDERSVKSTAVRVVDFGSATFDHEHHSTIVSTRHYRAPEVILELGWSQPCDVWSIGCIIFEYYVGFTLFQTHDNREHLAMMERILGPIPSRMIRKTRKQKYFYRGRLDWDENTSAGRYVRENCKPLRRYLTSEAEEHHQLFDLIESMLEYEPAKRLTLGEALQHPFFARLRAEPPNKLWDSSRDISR
Sequence of Homeodomain-interacting protein kinase 1 (Homo sapiens) (Q86Z02 whole entry, looked up): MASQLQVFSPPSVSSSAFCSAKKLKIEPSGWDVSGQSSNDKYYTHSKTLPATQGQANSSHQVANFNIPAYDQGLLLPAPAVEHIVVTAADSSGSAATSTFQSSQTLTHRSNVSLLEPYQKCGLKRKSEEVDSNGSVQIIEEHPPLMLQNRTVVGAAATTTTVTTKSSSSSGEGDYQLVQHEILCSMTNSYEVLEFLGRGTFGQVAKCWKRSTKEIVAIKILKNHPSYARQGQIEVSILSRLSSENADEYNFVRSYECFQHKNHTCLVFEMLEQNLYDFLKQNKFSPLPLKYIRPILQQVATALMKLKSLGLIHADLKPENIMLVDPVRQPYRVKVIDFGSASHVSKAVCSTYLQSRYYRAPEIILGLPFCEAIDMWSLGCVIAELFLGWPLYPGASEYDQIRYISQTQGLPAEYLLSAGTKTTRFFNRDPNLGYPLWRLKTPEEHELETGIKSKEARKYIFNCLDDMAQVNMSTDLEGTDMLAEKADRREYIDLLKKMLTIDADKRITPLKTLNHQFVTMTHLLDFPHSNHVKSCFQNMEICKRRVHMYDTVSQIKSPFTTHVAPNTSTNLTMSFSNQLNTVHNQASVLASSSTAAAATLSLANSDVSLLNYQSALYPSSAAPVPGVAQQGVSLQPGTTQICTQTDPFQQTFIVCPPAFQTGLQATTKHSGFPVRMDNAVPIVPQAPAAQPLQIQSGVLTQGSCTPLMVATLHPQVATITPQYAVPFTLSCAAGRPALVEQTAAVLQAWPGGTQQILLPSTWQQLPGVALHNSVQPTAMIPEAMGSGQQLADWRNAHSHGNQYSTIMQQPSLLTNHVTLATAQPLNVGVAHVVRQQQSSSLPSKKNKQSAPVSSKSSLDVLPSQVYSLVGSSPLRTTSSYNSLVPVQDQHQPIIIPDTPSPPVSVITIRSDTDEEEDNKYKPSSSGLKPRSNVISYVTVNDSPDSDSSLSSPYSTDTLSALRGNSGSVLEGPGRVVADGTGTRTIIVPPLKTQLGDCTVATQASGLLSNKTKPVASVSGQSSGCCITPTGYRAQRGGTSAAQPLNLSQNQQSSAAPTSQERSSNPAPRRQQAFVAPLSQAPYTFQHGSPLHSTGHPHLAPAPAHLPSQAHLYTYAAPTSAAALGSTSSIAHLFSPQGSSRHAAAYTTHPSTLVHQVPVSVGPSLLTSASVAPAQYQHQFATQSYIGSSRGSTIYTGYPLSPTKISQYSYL
Sequence of Cyclin-dependent kinase 5/CDK5 activator 1 (Homo sapiens) (Q00535 whole entry): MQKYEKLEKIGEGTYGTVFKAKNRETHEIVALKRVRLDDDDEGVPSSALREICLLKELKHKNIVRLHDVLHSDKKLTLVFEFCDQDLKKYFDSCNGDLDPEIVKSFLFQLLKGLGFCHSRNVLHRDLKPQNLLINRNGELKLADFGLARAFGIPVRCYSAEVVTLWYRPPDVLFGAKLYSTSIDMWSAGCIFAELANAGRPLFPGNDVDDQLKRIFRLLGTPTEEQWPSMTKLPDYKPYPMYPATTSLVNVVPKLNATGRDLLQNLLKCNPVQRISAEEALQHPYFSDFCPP
Sequence of Cyclin-dependent kinase 5/CDK5 activator 1 (Homo sapiens) (Q15078 99-307 partner limits assumed): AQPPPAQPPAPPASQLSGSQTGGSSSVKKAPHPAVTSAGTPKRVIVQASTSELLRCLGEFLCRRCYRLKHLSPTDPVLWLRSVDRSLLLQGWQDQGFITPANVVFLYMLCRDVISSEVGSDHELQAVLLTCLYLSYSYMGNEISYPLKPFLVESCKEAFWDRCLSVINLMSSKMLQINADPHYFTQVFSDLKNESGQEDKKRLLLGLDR
Sequence of Serine/threonine-protein kinase pim-1 (Homo sapiens) (P11309 whole entry, looked up): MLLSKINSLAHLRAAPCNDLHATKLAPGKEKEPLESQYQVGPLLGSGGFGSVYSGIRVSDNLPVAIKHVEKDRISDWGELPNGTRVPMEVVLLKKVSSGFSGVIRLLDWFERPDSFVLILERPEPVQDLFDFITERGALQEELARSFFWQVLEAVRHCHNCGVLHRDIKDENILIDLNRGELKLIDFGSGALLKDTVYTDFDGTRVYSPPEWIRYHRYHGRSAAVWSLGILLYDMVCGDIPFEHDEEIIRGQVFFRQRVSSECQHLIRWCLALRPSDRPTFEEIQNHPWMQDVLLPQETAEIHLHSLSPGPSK
Sequence of Myosin light chain kinase 2, skeletal/cardiac muscle (Homo sapiens) (Q9H1R3 whole entry): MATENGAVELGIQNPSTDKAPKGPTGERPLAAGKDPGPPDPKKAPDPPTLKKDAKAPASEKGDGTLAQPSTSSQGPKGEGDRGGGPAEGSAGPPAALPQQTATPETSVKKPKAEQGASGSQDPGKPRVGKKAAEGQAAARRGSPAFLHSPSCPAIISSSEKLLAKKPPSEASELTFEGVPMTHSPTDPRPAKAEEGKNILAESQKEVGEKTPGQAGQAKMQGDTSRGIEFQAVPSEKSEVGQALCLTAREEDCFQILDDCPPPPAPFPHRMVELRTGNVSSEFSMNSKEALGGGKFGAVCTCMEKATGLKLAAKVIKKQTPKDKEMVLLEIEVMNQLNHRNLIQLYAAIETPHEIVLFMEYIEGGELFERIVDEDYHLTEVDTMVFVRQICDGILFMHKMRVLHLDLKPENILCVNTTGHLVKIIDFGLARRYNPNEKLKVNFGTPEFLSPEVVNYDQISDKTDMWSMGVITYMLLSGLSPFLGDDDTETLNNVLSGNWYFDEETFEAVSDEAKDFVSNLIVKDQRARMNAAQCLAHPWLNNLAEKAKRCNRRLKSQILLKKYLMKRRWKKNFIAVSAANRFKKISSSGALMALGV
Sequence of BDNF/NT-3 growth factors receptor (Homo sapiens) (Q16620 32-822 limits assumed): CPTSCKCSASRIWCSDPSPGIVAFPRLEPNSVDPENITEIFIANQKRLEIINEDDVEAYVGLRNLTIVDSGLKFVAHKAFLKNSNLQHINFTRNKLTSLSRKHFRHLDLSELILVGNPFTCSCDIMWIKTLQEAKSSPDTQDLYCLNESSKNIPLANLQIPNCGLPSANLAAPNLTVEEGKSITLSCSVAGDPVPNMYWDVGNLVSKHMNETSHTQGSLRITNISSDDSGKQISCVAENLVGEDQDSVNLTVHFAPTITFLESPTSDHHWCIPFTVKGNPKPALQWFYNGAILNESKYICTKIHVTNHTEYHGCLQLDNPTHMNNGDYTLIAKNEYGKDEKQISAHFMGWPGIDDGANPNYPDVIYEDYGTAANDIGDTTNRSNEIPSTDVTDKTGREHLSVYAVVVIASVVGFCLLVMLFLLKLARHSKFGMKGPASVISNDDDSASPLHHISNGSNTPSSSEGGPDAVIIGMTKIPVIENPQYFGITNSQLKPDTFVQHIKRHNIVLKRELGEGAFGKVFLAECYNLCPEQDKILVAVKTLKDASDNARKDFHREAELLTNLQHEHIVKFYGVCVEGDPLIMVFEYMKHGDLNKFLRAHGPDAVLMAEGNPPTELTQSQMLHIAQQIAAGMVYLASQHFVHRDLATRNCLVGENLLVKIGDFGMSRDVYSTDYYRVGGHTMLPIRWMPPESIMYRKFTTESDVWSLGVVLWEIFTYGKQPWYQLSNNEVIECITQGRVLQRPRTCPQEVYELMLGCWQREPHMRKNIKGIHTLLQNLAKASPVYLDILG
Sequence of Casein kinase I isoform delta (Homo sapiens) (P48730 whole entry, looked up, canonical isoform): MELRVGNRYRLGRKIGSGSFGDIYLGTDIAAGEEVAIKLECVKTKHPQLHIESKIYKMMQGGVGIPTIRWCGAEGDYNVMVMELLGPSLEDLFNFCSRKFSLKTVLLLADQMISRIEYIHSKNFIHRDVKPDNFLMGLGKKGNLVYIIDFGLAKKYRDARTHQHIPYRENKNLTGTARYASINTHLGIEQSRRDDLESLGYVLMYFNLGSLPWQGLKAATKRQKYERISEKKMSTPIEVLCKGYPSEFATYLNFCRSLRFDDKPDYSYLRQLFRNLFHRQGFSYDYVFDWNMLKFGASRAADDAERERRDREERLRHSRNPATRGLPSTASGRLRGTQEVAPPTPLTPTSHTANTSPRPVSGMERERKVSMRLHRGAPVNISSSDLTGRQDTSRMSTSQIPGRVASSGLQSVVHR

In the case of `Nc1ccc(-c2cc(-c3cccnc3)cs2)cn1`, the IC50 in data set [1] came out at 251 nM.

For `CN[C@@H]1C[C@H]2O[C@@](C)([C@@H]1OC)n1c3ccccc3c3c4c(c5c6ccccc6n2c5c31)C(=O)NC4` [STAUROSPORINE], the viability at 1 µM in the data set on HeLa [2] amounted to 33%.

With `C[C@]12CC[C@H]3[C@@H](CCC4=CC(=O)CC[C@@]43C)[C@@H]1CC[C@@H]2O` [TESTOSTERONE], the half-life at 0.3 µM in data set [3] turned out to be 0.142 h.

Take `O=C(Nc1cncc(-c2cc(-c3cccnc3)cs2)c1)c1c(F)cc(F)cc1F`: the IC50 in data set [1] is 298 nM. In data set [3], the half-life at 0.3 µM stood at 2.05 h.

In the case of `Nc1cncc(-c2csc(-c3cccnc3)c2)c1`, in data set [1], the IC50 worked out at 130 nM.

`c1cncc(-c2cc(-c3cncs3)cs2)c1` displayed a half-life at 0.5 µM in [4] of 0.45 h.

In the data set with HeLa [5], `COc1ccc2c(c1)[nH]c1c(C)nccc12` [HARMINE] yielded a half-inhibitory concentration (IC50) of 8000 nM.

With `Nc1cncc(-c2cc(-c3cccnc3)cs2)c1`, in data set [1], the IC50 is 154 nM.

`Oc1ccc(-c2nc3ccc4[nH]ncc4c3c3c2CCCC3)c(F)c1` had an IC50 in the data set with HeLa [6] of 4800 nM.

`O=C(Cc1ccccc1)Nc1cncc(-c2cc(-c3cccnc3)cs2)c1`: in data set [1], the IC50 came out at 326 nM.

Consider `O=C(Cc1ccc(F)cc1)Nc1cncc(-c2cc(-c3cccnc3)cs2)c1`, for which the IC50 in [7] turned out to be 14.3 nM; in data set [1], 383 nM; in data set [21] it was 14.3 nM; in data set [22], 36 nM; in [23] it was 79 nM. The inhibition in data set [8] is 0%; in data set [10], 19%; in [11] it was 4%; in data set [12], 87%; in [14] it was 95%; in data set [15], 0%. In addition, the inhibition amounted to 9.8% in data set [16]; 10% in data set [17]; 8% in data set [18]; 2% in data set [19]; 60% in data set [20]. Further, the inhibition at 2 µM in [9] and in data set [13] was 40% each time. In addition, the viability at 1 µM in the data set with HeLa [2] is 99%. Besides, the viability at 3 µM with HeLa [24] was 97%. Moreover, the viability at 10 µM in the data set on HeLa [25] was found to be 88%. For the same compound, the half-life at 0.3 µM in [3] worked out at 1.97 h.
